Compound activity (PubChem BioAssay)
Xi reactivation – activators of inactive X chromosome reactivation, primary screen, imaging, XiGFP fibroblasts, GFP high-content imaging, set 2. hit rate 0.055% among 360,000. XiGFP mouse fibroblasts, % GFP-positive cells imaging, 3 d; cells co-treated with 5-aza-dC sensitizer; scaled so ellipticine positive control = 100%. activation, % at 7.58 µM;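 active = mean normalized replicate activation at least 10% and every replicate at or above 10%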
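assay system = SV40-immortalized XiGFP fibroblast cells, line 68-5-11 | buffer or medium = DMEM plus 5-aza-dC sensitizer | doses = single-point pinned compound dosing | times = 3-day compound exposure, then 15 min fixation at room temperature | benchmarks = positive control ellipticine, 6 µM final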
HNF4A DNA FP – change in binding of human HNF4A to DNA, primary screen, biochemical, fluorescence polarization, FITC-DNA; activity change, % at 10 µM; Hepatocyte nuclear factor 4-alpha (Homo sapiens), P41235; hit rate 0.3% among 360,000; 1 h; in the data active = activity change above about 30%, passing the limit was not always enough
CSN inh – inhibitors of CSN-mediated cullin deneddylation, primary screen, biochemical, fluorescence polarization, uHTS; Purified CSN, SCF-Nedd8-OG deneddylation; inhibition, % at 12.5 µM; hit rate 0.38% among 360,000; AID 651999, 2013;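 active = pattern-corrected inhibition above about 35%, with an unprinted fluorescence ratio check between 0.5 and 1.5, limit read from the data, passing the limit was not always enough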
Target sequence (Q92905 whole entry, looked up, one chain of several): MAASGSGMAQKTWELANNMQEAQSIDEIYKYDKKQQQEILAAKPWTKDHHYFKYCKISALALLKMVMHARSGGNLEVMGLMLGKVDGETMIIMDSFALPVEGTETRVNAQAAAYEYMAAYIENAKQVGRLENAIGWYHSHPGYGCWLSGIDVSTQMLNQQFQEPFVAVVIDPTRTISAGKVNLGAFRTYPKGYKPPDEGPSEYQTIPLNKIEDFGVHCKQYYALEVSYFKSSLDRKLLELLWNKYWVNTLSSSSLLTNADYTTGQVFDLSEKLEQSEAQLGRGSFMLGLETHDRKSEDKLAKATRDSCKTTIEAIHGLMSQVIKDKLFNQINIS
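assay system = purified human Csn5 enzyme expressed in HEK293T cells | amount = 0.24 nM enzyme | buffer or medium = Tris/NaCl/DTT buffer, pH 7.5 | reagent = 10 nM SCFSkp2-Nedd8OG | compound = one concentration, 12.5 µM, 0.25% DMSO | times = 90 min reaction at room temperature | signal = FP | read-out basis = % inhibition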
aDG glyco act – activators of alpha-DG glycosylation, primary screen, uHTS, Pro5-aDG cells, AlphaScreen; activation, % at 10 µM; alpha-DG glycosylation AlphaScreen (IIH6); 0% Pro5, 100% B10-LARGE cell signal; hit rate 0.22% among 360,000; AID 624168, 2012;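 active = activation of at least 8% versus controls, or a plate z-score of at least 8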;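 note: Pro5 are CHO cells carrying HIG-tagged alpha-DG that lacks glycosylation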
TPT1 inhibitor – Candida albicans TPT1 enzyme inhibitors, primary screen, biochemical, fluorescence polarization | recombinant caTPT1, FP RNA substrate dephosphorylation | inhibition, % at 5 µM | tRNA 2'-phosphotransferase TPT1 (Candida albicans SC5314) | hit rate 0.81% among 300,000;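 active = inhibition above the mean of all tested compounds plus 3 SD, set per screening campaign, cut at about 24% in these data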
Rpn11 block – Rpn11 (PSMD14) deubiquitinase inhibitors, primary screen, biochemical, fluorescence polarization, uHTS. 26S proteasome non-ATPase regulatory subunit 14 (Homo sapiens), O00487. human 26S proteasome, Ub4-pepOG fluorescence polarization; 20S core pre-blocked with epoxomicin. inhibition, % at 20 µM. hit rate 0.59% among 360,000;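 active = inhibition at 20 µM, scaled to each plate's controls, above about 33%, limit read from the data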
Target sequence (O00487 whole entry, looked up): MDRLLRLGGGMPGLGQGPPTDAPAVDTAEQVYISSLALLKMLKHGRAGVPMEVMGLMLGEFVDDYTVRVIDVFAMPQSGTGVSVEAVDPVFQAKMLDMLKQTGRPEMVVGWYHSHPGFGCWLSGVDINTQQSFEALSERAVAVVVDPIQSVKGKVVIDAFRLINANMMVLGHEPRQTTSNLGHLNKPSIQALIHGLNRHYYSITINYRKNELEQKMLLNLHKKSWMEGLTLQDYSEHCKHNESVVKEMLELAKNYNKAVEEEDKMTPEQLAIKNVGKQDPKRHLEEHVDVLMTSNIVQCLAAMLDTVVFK
Each line names hits and unclear results; the compound was inactive in the other large screens. Most compounds without a hit are left out; they make up all but 1.3% or so of the library.

Cn1nnnc1SCc1ccc(Cl)cc1	none
CCOC(=O)c1c(NC(=O)COC(=O)c2ccc(O)cc2)sc(C(=O)N(C)C)c1C	none
COc1cccc(/C=C2/NC(=O)N(CC(=O)Nc3ccc(C)cc3)C2=O)c1OCc1cccc(C(=O)O)c1	CSN inh 37
CCOc1ccc(-n2cc(C(=O)N3CCC(C)CC3)c3cc(OC)c(OC)cc3c2=O)cc1	aDG glyco act 7.5 (no result: Xi reactivation)
Cc1nc(SCc2ccc(Cl)c(Cl)c2)n[nH]1	HNF4A DNA FP 118 (no result: TPT1 inhibitor)
O=c1c(Cl)c2oc3ccccc3nc-2c2ccccc12	aDG glyco act 6.1 (no result: Xi reactivation)
C=CCn1c(=O)c(C(=O)Nc2ccccc2S(N)(=O)=O)c(O)c2ccccc21	CSN inh 93
Cc1cccc(N=C2NC(=O)/C(=C/c3cccs3)S2)c1	none
CCOC(=O)c1c(NC(=O)COC(=O)CCOc2ccc(OCC)cc2)sc(C(=O)N(C)C)c1C	CSN inh 121 (no result: Xi reactivation)
CO[C@@H]1CN(C)C(=O)c2cc(NC(=O)C3CCCCC3)ccc2OC[C@H](C)N(C)C[C@H]1C	none (no result: HNF4A DNA FP, CSN inh, aDG glyco act, TPT1 inhibitor, Rpn11 block)
Fc1cc(Cl)cc2ccc(-c3ccccc3)nc12	CSN inh 103 (no result: TPT1 inhibitor)
CNC[C@H]1OCCCC[C@@H](C)Oc2ccc(NC(=O)C3CCCCC3)cc2C(=O)N([C@H](C)CO)C[C@H]1C	none (no result: HNF4A DNA FP, CSN inh, aDG glyco act, TPT1 inhibitor, Rpn11 block)
Cc1ccc(NC(=O)CN2C(=O)N/C(=C/c3ccccc3OCc3cccc(C(=O)O)c3)C2=O)cc1	CSN inh 72
N#C/C(=C\c1ccc(O)c(O)c1)C(=O)N1CCCC1	none
CCOC(=O)C1=C(C)NC(=S)NC1C (stereo unspecified)	none
COC(=O)c1cc(O)cc(OC)c1Oc1cc(C)cc(O)c1C(=O)O	CSN inh 41 (not shown: Xi reactivation, Rpn11 block)
Cc1noc(C)c1S(=O)(=O)Nc1ccc2c(c1)C(=O)N([C@@H](C)CO)C[C@H](C)[C@@H](CN(C)Cc1ccccc1)OCCCC[C@@H](C)O2	none (no result: HNF4A DNA FP, CSN inh, aDG glyco act, TPT1 inhibitor, Rpn11 block)
Cc1ccc(-c2ccc3c(c2)O[C@@H](CN(C)C)[C@@H](C)CN([C@H](C)CO)S3(=O)=O)cc1	none (no result: HNF4A DNA FP, CSN inh, aDG glyco act, TPT1 inhibitor, Rpn11 block)
COc1ccc(/C=N/NC(=O)c2cccnc2)cc1COc1ccc([N+](=O)[O-])c(C)c1	none
CCN1C(=O)S/C(=C/c2ccc(Sc3nc4ccccc4[nH]3)o2)C1=O	HNF4A DNA FP 102
COc1ccc(Nc2nc(Cl)c(C=O)s2)cc1	HNF4A DNA FP 88, CSN inh 41 (not shown: Xi reactivation, Rpn11 block)
COc1ccc(-c2cnc3c(c2)C(=O)N([C@@H](C)CO)C[C@H](C)[C@@H](CN(C)C(=O)CN(C)C)O3)cc1	none (no result: HNF4A DNA FP, CSN inh, aDG glyco act, TPT1 inhibitor, Rpn11 block)
NS(=O)(=O)c1cccc(NC(=O)COC(=O)Cc2ccc(S(=O)(=O)N3CCOCC3)s2)c1	Xi reactivation 140 (no result: TPT1 inhibitor)
O=C(CCN1CCCCC1)NCC[C@H]1CC[C@H](NC(=O)C2CC2)[C@@H](CO)O1	none (no result: HNF4A DNA FP, CSN inh, aDG glyco act, TPT1 inhibitor, Rpn11 block)
O=C(COc1ccc(Cl)cc1)NCCNC(=O)c1ccccn1	HNF4A DNA FP 55
Cc1cc(C(=O)NC2CCC(O)CC2)c(C)o1 (stereo unspecified)	CSN inh 89 (no result: TPT1 inhibitor)
CCOc1ccc(NC(=O)c2cn(-c3ccc(OCC)cc3)c(=O)c3cc(OC)c(OC)cc23)cc1	none (no result: Xi reactivation)
COC(=O)c1cc(=O)nc(NN=Cc2ccccc2O)s1	none (no result: HNF4A DNA FP, CSN inh, aDG glyco act, TPT1 inhibitor, Rpn11 block)
N#CC(C(=O)NCCc1ccccc1)c1nc2ccccc2nc1N1CCOCC1 (stereo unspecified)	CSN inh 39 (not shown: Xi reactivation, Rpn11 block)
CCOC(=O)c1c(NC(=O)COC(=O)c2ccc(NC(=O)CC#N)cc2)sc(C(=O)NC)c1C	CSN inh 40 (no result: TPT1 inhibitor)
O=C(N/N=C\c1ccc(Cl)s1)c1ccc(Cn2cccn2)o1	none
CCn1c2ccccc2c2cc(NC(=O)COC(=O)c3ccc(NC(=O)CC#N)cc3)ccc21	CSN inh 43
CN=c1sc2c(n1C)C(=O)c1ccccc1C2=O	aDG glyco act 13 (no result: TPT1 inhibitor)
Cc1ccc(C2=C/C(=C/c3cccs3)C(=O)O2)cc1	CSN inh 49 (not shown: Xi reactivation, Rpn11 block)
COc1ccc(Cc2c(-c3ccco3)nc3ccc(Cl)cn23)c(C)c1	CSN inh 40 (no result: TPT1 inhibitor)
CCOc1c(OC(C)=O)ccc(/C=C/c2ccc3cccc(OC(C)=O)c3n2)c1[N+](=O)[O-]	none (no result: Xi reactivation)
C[C@H](CO)N1C[C@H](C)[C@H](CN(C)CC2CCCCC2)Oc2ccc(NC(=O)Nc3cccc4ccccc34)cc2C1=O	none (no result: HNF4A DNA FP, CSN inh, aDG glyco act, TPT1 inhibitor, Rpn11 block)
O=[N+]([O-])c1ccc(/C=N/NC2=NS(=O)(=O)c3ccccc32)cc1	none
COc1ccc(-c2cc(C#N)nc(N3CCNCC3)n2)cc1	HNF4A DNA FP 43 (no result: Xi reactivation)
CCC(=O)N1CC(=O)N2[C@H](C1)[C@H](c1ccc(C#CC(C)C)cc1)[C@@H]2CO	none (no result: HNF4A DNA FP, CSN inh, aDG glyco act, TPT1 inhibitor, Rpn11 block)
CCN1CCN(C2=C(NS(=O)(=O)c3ccc(Br)cc3)C(=O)c3ccccc3C2=O)CC1	aDG glyco act 7.7
CC1(C)N=C(N)N=C(N)N1c1ccc(OCCCOc2ccccc2)c(Cl)c1	HNF4A DNA FP 50
C=CCN1C(=O)/C(=C/c2ccc(OC(C)=O)c(OCC)c2[N+](=O)[O-])SC1=S	Rpn11 block 79 (no result: TPT1 inhibitor)
Cc1cc(/C=C\c2ccc3cc(N(C)C)ccc3[n+]2C)c(C)n1-c1ccccc1	Rpn11 block 82 (no result: Xi reactivation)
